The species entered for one assay is Cavia porcellus. The experiment in a line: compound was evaluated for agonist activity in smooth muscle preparation of guinea pig ileum (GPI) at 1 uM concentration. Type of assay: functional. The conditions noted are these: Muscle tissue. The method in brief:
(§1)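 Ligand at 1 µM tested directly on guinea pig ileum longitudinal muscle or mouse vas deferens; percent inhibition of the preparation recorded. Mean ± SEM of 3 experiments.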

In assay [1] the test system is Mus musculus. The experiment in a line: Compound was tested for antagonistic activity of opioid agonist induced antinociception by using DPDPE as agonist, administered icv in mice. Type of assay: functional. The method, boiled down: (§2)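 Mice received isothiocyanate 10 nmol icv 24 h before testing. Agonist ED50 was then found in the abdominal stretch assay: DPDPE and DSLET given icv, morphine and U50488 given sc. Result is the ED50 ratio, treated over untreated control mice, with significance testing.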

Assay [2] concerns Mus musculus. Briefly: Compound was tested for antagonistic activity of opioid agonist induced antinociception by using DSLET as agonist, administered icv in mice. Type of assay: functional. The method in brief:
as §2

Assay [3] deals with Mus musculus. The experiment in a line: Compound was tested for antagonistic activity of opioid agonist induced antinociception by using U-50,488H as agonist, administered sc in mice. Type of assay: functional. The method in brief:
as §2

Assay [4] has as its system Mus musculus. Briefly: Compound was tested for antagonistic activity of opioid agonist induced antinociception by using morphine as agonist, administered sc in mice. Type of assay: functional. The method in brief: as §2
The species named for assay [5] is Mus musculus. The experiment in a line: compound was evaluated for agonist activity in smooth muscle preparation of mouse vas deferens (MVD) at 1 uM concentration. Type of assay: functional. The conditions noted are these: Muscle tissue. The method, boiled down: as §1
A short description of assay [6]: Prewash IC50 ratio obtained by dividing the IC50 of the DADLE in presence of the antagonist by the IC50 of the agonist alone in the same tissue preparation against delta receptor in mouse vas deferens. Type of assay: functional. The method, boiled down:
(§3)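 Guinea pig ileum longitudinal muscle (morphine, ethylketazocine) or mouse vas deferens (DADLE). Tissue was exposed to antagonist at 100 nM, or 1 nM for one isomer, for 30 min before agonist concentration-response. Prewash ratio is agonist IC50 with antagonist over IC50 alone in the same tissue. Where the shift was significant, tissue was washed extensively and IC50 redetermined; postwash ratio is over control IC50. Mean ± SEM.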

Assay [7] addresses Kappa-type opioid receptor (UniProt P41145). Briefly: Prewash IC50 ratio obtained by dividing the IC50 of the ethylketazocine in presence of the antagonist by the IC50 of the agonist alone in the same tissue preparation against opioid receptor kappa in guinea pig ileum. Type of assay: functional, tissue-based. The method in brief: as §3
Assay [8] addresses Mu-type opioid receptor (UniProt P35372). Briefly: Prewash IC50 ratio obtained by dividing the IC50 of the morphine in presence of the antagonist by the IC50 of the agonist alone in the same tissue preparation against opioid receptor mu in guinea pig ileum. Type of assay: functional, tissue-based. The method, boiled down:
as §3

Assay [9] can be described thus: Post wash IC50 ratio obtained by dividing the IC50 of the DADLE in presence of the antagonist by the IC50 of the agonist alone in the same tissue preparation against delta receptor in mouse vas deferens. Type of assay: functional. The method in brief:
as §3

Assay [10] concerns the target Delta-type opioid receptor (Rattus norvegicus) (UniProt P33533). The experiment in a line: Compound was evaluated for its effect towards […] binding to Opioid receptor delta 1 at 0.25 nM concentration activity expressed as Bmax.
For assay [11] the target is unchanged. The experiment in a line: Compound was evaluated for its effect on the [3H]DSLET binding towards Opioid receptor delta 2 at 0.25 nM concentration; activity expressed as Bmax.
Assay [12] has the same target. The experiment in a line: Compound was evaluated for its effect on the [3H]DSLET binding towards Opioid receptor delta 2 at 4 nM concentration; activity expressed as Bmax.
The target of assay [13] is T1, Delta-type opioid receptor (Rattus norvegicus, UniProt P33533). The experiment in a line: Compound was evaluated for its effect towards [3H]DSLET binding to Opioid receptor delta 2 at 0.25 nM concentration.
T1 sequence (P33533 whole entry): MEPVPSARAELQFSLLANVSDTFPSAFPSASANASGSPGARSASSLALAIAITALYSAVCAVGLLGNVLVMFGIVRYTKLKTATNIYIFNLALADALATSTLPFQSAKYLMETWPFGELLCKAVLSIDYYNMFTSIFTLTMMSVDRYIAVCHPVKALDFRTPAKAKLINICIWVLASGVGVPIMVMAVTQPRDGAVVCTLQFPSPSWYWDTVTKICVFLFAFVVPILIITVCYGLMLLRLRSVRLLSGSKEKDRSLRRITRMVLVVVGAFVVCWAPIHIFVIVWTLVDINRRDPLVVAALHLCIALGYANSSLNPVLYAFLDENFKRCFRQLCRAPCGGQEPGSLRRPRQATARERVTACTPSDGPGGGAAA
For assay [14], the target named is T1, Delta-type opioid receptor. Briefly: Compound was evaluated for its effect towards [3H]DPDPE binding to Opioid receptor delta 1 at 0.25 nM concentration expressed as dissociation constant.
Assay [15] has as its target Mu-type opioid receptor (UniProt P35372). Briefly: Post wash IC50 ratio obtained by dividing the IC50 of the morphine in presence of the antagonist by the IC50 of the agonist alone in the same tissue preparation against opioid receptor mu in guinea pig ileum. Type of assay: functional, tissue-based. The method in brief:
as §3

Sequence of Kappa-type opioid receptor (P41145 whole entry): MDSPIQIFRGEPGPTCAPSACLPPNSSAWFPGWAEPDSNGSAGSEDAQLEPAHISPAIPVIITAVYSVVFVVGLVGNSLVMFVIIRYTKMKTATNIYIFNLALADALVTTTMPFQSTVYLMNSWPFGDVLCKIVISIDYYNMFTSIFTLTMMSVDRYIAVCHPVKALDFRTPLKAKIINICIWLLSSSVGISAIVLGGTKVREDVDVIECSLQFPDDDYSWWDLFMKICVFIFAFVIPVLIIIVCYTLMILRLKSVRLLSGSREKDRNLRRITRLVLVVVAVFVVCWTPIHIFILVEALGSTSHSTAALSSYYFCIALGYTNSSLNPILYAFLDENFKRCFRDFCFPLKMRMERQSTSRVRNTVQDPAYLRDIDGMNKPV
Sequence of Delta-type opioid receptor (Rattus norvegicus) (P33533 whole entry): as the sequence (P33533 whole entry) above
Sequence of Mu-type opioid receptor (P35372 whole entry): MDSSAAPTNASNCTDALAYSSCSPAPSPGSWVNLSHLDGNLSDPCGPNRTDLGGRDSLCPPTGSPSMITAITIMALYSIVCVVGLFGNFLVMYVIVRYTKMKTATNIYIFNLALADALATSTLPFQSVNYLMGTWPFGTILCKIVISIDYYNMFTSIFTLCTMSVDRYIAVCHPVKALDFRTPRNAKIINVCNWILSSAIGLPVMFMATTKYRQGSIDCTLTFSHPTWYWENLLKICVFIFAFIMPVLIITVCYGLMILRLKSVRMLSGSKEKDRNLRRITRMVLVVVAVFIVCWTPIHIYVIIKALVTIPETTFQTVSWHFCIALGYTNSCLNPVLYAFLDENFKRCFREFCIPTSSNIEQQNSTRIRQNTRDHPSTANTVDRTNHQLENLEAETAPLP

As usually defined, the inhibition is the drop in the measured response relative to a control, in per cent. `Oc1ccc2c3c1OC1c4[nH]c5cccc(N=C=S)c5c4CC4(O)C(C2)N(CC2CC2)CCC314` (stereo unspecified): the inhibition at 1 µM in the assay filed under Cavia porcellus was determined as 1%; in the assay listed under Mus musculus [5], 24.4%. The ED50 ratio is 2.6 with Mus musculus [1], 1.6 with Mus musculus [2], 1.6 in the assay with Mus musculus [3] and 1.2 in the assay with Mus musculus [4]. Moreover, the Ratio in assay [6] is 4.59; in assay [7], 0.51; at Mu-type opioid receptor [8], 0.77; in assay [9], 3.71.
Turning to `Oc1ccc2c3c1OC1c4[nH]c5ccc(N=C=S)cc5c4CC4(O)C(C2)N(CC2CC2)CCC314` (stereo unspecified), the inhibition at 1 µM in the assay filed under Cavia porcellus is -2.4%; in the assay listed under Mus musculus [5] it was 18.8%. For the same molecule, the ED50 ratio with Mus musculus [1] is given as 0.6; with Mus musculus [2], 52.1; in the assay on Mus musculus [3], 3.2; in the assay on Mus musculus [4] it was 1.3. For the same molecule, the Ratio in assay [6] amounted to 6.68; in [7], 0.93; on Mu-type opioid receptor [8] it was 0.9; in assay [9] it was 7.71.
For `Oc1ccc2c3c1OC1c4[nH]c5cc(N=C=S)ccc5c4CC4(O)C(C2)N(CC2CC2)CCC314` (stereo unspecified), the inhibition at 1 µM in the assay filed under Cavia porcellus was 12.4%; in the assay filed under Mus musculus [5] it was 0%. For the same molecule, the ED50 ratio is 9.2 with Mus musculus [1], 6.8 with Mus musculus [2], 0.9 in the assay on Mus musculus [3] and 1.4 in the assay on Mus musculus [4]. Moreover, the Ratio in assay [6] was determined as 155; in [7], 1.04; at Mu-type opioid receptor [8], 1.44; in assay [9], 185.
For orientation: Kd means the equilibrium constant for the complex coming apart. Higher therefore signals lower affinity. For the molecule `Oc1ccc2c3c1OC1c4[nH]c5c(N=C=S)cccc5c4CC4(O)C(C2)N(CC2CC2)CCC314` (stereo unspecified), the inhibition at 1 µM in the assay listed under Cavia porcellus amounted to 5.9%; in the assay listed under Mus musculus [5] it was 31.8%. For the same molecule, the ED50 ratio came out at 3.7 with Mus musculus [1], 3 with Mus musculus [2], 0.8 with Mus musculus [3] and 2 in the assay with Mus musculus [4]. Further, the Bmax (fM (mg of protein)-1) was determined as 5.6 in assay [10], 208 in [11] and 361 in assay [12]. For the same molecule, the Kd in [13] was found to be 15.7 nM; in assay [14], 2.3 nM. In addition, the Ratio is 7.99 in assay [6]; 0.81 in assay [7]; 15 on Mu-type opioid receptor [8]; 16.1 in [9]; 53 at Mu-type opioid receptor [15].

For the origin of these results see ChEMBL document CHEMBL1125341, “Delta opioid antagonist activity and binding studies of regioisomeric isothiocyanate derivatives of naltrindole: evidence for delta receptor subtypes” (J Med Chem, 1992).
